# What was measured:
# [1] = DPPH free radical scavenging assay; conditions: t = 16 min
# In short: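 Radical scavenging was read by absorbance. Percent inhibition = (Abs0 − AbsT)/Abs0 × 100, where Abs0 is the control at t = 0 and AbsT is the sample with DPPH at t = 16 min.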
# PC-3 cells = experiment: Cell viability; type: cell-based; conditions: Homo sapiens, PC-3, read-out: IC50 (mean ± SD; n = 3)
# In short: (§1)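 Cells were grown in medium with 10% FBS and penicillin/streptomycin 100 units/mL, humidified, at 37 °C and 5% CO2; HT-29 and HEKa were in RPMI-1640. About 2000 cells/well were seeded in 96-well plates. Cells were rinsed once with PBS and five times with distilled water.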
# HT-29 cells [2] = experiment: Cell viability; type: cell-based; conditions: Homo sapiens, HT-29, read-out: IC50 (mean ± SD; n = 3)
# In short: as §1
# Escherichia coli = experiment: Antibacterial assay; type: cell-based; conditions: Gram-negative
# Proteus vulgaris = experiment: Antibacterial assay; type: cell-based; conditions: Gram-negative
# Pseudomonas aeruginosa = experiment: Antibacterial assay; type: cell-based; conditions: Gram-negative
# Bacillus subtilis = experiment: Antibacterial assay; type: cell-based; conditions: Gram-positive
# HEKa cells = experiment: Cell viability; type: cell-based; conditions: Homo sapiens, read-out: IC50 (mean ± SD; n = 3)
# In short: as §1
# Staphylococcus aureus = experiment: Antibacterial assay; type: cell-based; conditions: Gram-positive
# HepG2 cells [3] = experiment: Cell viability; type: cell-based; conditions: Homo sapiens, HepG2, read-out: IC50 (mean ± SD; n = 3)
# In short: as §1
# Candida albicans = experiment: Antifungal assay; type: cell-based; conditions: C. albicans
# In short: (§2)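 Antifungal agar diffusion read as inhibition zone diameter in mm, with amphotericin B as positive control.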
# C. tropicalis = experiment: Antifungal assay; type: cell-based, Candida tropicals
# In short: as §2
# Aspergillus niger = experiment: Antifungal assay; type: cell-based; conditions: A. niger
# In short: as §2
# Aspergillus flavus = experiment: Antifungal assay; type: cell-based; conditions: A. flavus
# In short: as §2
# HepG2 cells [4] = experiment: Cell cycle analysis; type: cell-based, human; conditions: HepG2, 48 h
# HT-29 cells [5] = experiment: Cell cycle analysis; type: cell-based, human; conditions: HT-29, 48 h
IC50 (DPPH free radical scavenging) [1],IC50 (HT-29 cells [2]),SMILES,Inhibition zone (Escherichia coli),Inhibition zone (Proteus vulgaris),Inhibition zone (Pseudomonas aeruginosa),Inhibition zone (Bacillus subtilis),IC50 (HEKa cells),Inhibition zone (Staphylococcus aureus),other results
55.9 µg/mL,8.9 ± 0.97 µg/mL,"CC1(C)C[C@H](O)C[C@@]2(C)OC(=O)C=C12 [Compound 3, loliolide]",10 ± 1.40 mm,10 ± 1.50 mm,09 ± 1.20 mm,15 ± 1.70 mm,3.1 ± 0.1 µg/mL,16 ± 1.90 mm,IC50 (PC-3 cells): 11.9 ± 1.31 µg/mL; IC50 (HepG2 cells [3]): 4.6 ± 0.51 µg/mL
,,C[C@@H]1[C@H](O)[C@@H](C)/C=C/C=C/C=C/C=C/C=C/C=C/C=C/[C@H](O[C@@H]2O[C@H](C)[C@@H](O)[C@H](N)[C@@H]2O)C[C@@H]2O[C@](O)(C[C@@H](O)C[C@@H](O)[C@H](O)CC[C@@H](O)C[C@@H](O)CC(=O)O[C@H]1C)C[C@H](O)[C@H]2C(=O)O [amphotericin B],,,,,,,diameter of inhibition zone (Candida albicans): 29 ± 0.90 mm; diameter of inhibition zone (C. tropicalis): 25 ± 0.87 mm; diameter of inhibition zone (Aspergillus niger): 41 ± 0.70 mm; diameter of inhibition zone (Aspergillus flavus): 33 ± 1.11 mm
,,CC1(C)S[C@@H]2[C@H](NC(=O)[C@H](N)c3ccc(O)cc3)C(=O)N2[C@H]1C(=O)O [Amoxicillin],33 ± 2.90 mm,30 ± 4.00 mm,39 ± 2.40 mm,23 ± 6.40 mm,,20 ± 1.90 mm,
,1.7 ± 0.02 µg/mL,COc1cccc2c1C(=O)c1c(O)c3c(c(O)c1C2=O)C[C@@](O)(C(=O)CO)C[C@@H]3O[C@H]1C[C@H](N)[C@H](O)[C@H](C)O1 [Doxorubicin],,,,,0.7 ± 0.04 µg/mL,,cell cycle arrest phase (HepG2 cells [4]): arrested in G2 phase; cell cycle arrest phase (HT-29 cells [5]): arrested in G2 phase
14.2 µg/mL,,O=C1O[C@H]([C@@H](O)CO)C(O)=C1O [vitamin C],,,,,,,
